This is a sample that favours compounds with a hit; in the whole collection about 1.7% have one here.
HNF4A DNA FP – change in binding of human HNF4 alpha to DNA; P41235; HNF4a-FITC DNA binding, fluorescence polarization, 1 h; activity change, % at 10 µM; actives 0.3% (n = 360,000); AID 1224865; in the data active = activity change above about 30%, passing the limit was not always enough
TPT1 inh – C. albicans TPT1 enzyme inhibition; recombinant caTPT1, FP RNA substrate dephosphorylation; inhibition, % at 5 µM; actives 0.81% (n = 300,000); AID 1962;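 active = inhibition above the mean of all tested compounds plus 3 SD, set per screening campaign, cut at about 24% in these data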
Rev-erbA mod – Rev-erb alpha (human) modulation. P20393. Rev-erbα–FITC-DNA binding, fluorescence polarization, 90 min. activity, % at 10 µM. actives 0.79% (n = 370,000);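 active = activity above about 14%, limit read from the data; passing the limit was not always enough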
Target sequence (P20393 whole entry, looked up): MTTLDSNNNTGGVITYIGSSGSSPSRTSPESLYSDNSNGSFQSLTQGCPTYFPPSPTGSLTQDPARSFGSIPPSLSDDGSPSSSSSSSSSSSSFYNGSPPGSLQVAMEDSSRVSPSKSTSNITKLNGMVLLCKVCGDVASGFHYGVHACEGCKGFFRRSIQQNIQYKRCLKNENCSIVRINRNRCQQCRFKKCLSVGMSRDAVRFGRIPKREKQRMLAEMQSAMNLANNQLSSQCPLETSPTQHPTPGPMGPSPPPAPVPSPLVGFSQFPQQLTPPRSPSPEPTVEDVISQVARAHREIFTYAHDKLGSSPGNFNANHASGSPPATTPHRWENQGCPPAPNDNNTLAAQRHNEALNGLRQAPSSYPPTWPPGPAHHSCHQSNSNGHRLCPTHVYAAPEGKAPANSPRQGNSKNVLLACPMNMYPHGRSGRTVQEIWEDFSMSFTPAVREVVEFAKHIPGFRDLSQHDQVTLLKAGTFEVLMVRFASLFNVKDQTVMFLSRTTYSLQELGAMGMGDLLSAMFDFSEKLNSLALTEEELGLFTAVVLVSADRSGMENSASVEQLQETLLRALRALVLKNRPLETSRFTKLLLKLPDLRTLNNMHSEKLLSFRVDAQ
CSN inh – blocks human CSN-mediated cullin deneddylation | Q92905 | Purified CSN, SCF-Nedd8-OG deneddylation, fluorescence polarization | inhibition, % at 12.5 µM | actives 0.38% (n = 360,000);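 active = pattern-corrected inhibition above about 35%, with an unprinted fluorescence ratio check between 0.5 and 1.5, limit read from the data, passing the limit was not always enough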
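test system = HEK293T-derived human Csn5 enzyme | amount = 0.24 nM Csn5 enzyme, final concentration | medium = Tris/NaCl/DTT buffer, pH 7.5 | schedule = 90 min reaction at room temperature | signal = FP | evaluation = inhibition of Csn5 cleavage, % | compound dosing = single dose of 12.5 µM compound with 0.25% DMSO | probe or stimulus = 10 nM SCFSkp2-Nedd8OG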
Large screens that a line does not name were inactive.

COc1ccc(N2CCN(c3ccc(C(N)=O)cc3[N+](=O)[O-])CC2)cc1	CSN inh 75
O=C(/C=C/c1ccco1)Nc1ccc(-c2nc3ccccc3[nH]2)cc1	HNF4A DNA FP 66
CC(C)(C)CNC(=O)c1cccc2c1C(=O)c1ccc(N3CCCC3)cc1S2(=O)=O	CSN inh 42 (no result: TPT1 inh)
COc1ccc(NS(=O)(=O)c2ccc(C)c(NC(=O)CN3C(=O)NC4(CCCC4)C3=O)c2)cc1	CSN inh 109 (no result: TPT1 inh)
Oc1ccc(Cl)cc1-c1cc(-c2ccco2)[nH]n1	CSN inh 45
CCOc1cccc2cc(-c3nnc(NCc4ccc5c(c4)OCO5)s3)c(=O)oc12	HNF4A DNA FP 52, CSN inh 46
CCOC(=O)CNC(=O)CSc1nnc(-c2cccs2)o1	none (no result: HNF4A DNA FP, TPT1 inh, CSN inh)
COc1ccc(NC(=O)CSc2nc3sc4c(c3c(=O)n2-c2ccc(OC)cc2)CCN(C)C4)cc1	CSN inh 98
O=C(COc1ccc(/C=N/NC(=O)c2cc3ccccc3o2)cc1Cl)Nc1ccccc1	HNF4A DNA FP 45, CSN inh 120 (no result: Rev-erbA mod)
COc1ccc(NC(=O)c2cccc(-n3c(C)ccc3C)c2)c(OC)c1	none
COc1ccc(Br)cc1CN1CCN(Cc2c[nH]c3ccccc23)CC1	HNF4A DNA FP 59
CS(=O)(=O)N1CCN(c2ccc([N+](=O)[O-])c(NCc3ccc(Cl)cc3)c2)CC1	CSN inh 76
C[C@H](CO)N1C[C@H](C)[C@@H](CN(C)C(=O)Nc2ccc3c(c2)OCO3)OCc2cn(nn2)CCCC1=O	none (no result: HNF4A DNA FP, TPT1 inh, CSN inh)
C#CCOCCOCCOCCNc1nc(N2CCN(C(=O)CCCCCCCCCCNC(=O)Cn3cc(CCCCCN)nn3)CC2)nc(N2CCN(C(=O)CCCCCCCCCCNC(=O)[C@H]([C@@H](C)CC)n3cc(CCCCCN)nn3)CC2)n1	HNF4A DNA FP 52, CSN inh 64 (no result: Rev-erbA mod)
Cc1ccc(NC(=O)/C(C#N)=C/c2ccc(C)s2)c(C)c1	CSN inh 70
O=Cc1ccc(-n2nncc2-c2ccc([N+](=O)[O-])cc2)cc1	none
COc1ccc(NC(=O)CN(C)S(=O)(=O)c2ccccc2)c([N+](=O)[O-])c1	HNF4A DNA FP 39
CCCc1c(C)[nH]c2ccc(C(=O)O)cc2c1=S	CSN inh 48 (no result: TPT1 inh)
O=C1c2cccc3cccc(c23)C(=O)N1CCO	none (no result: TPT1 inh)
Clc1ccc(-n2c(SCc3cccc4ccccc34)nnc2-c2ccco2)cc1	none (no result: HNF4A DNA FP, TPT1 inh, CSN inh)
O=c1c2ccccc2sn1-c1ccc(F)cc1	none (no result: TPT1 inh)
O=C1C(O)=C(O)C(=O)C(O)=C1O	none (no result: HNF4A DNA FP, TPT1 inh, CSN inh)
O=c1c2ccc(F)cc2sn1-c1ccccc1	HNF4A DNA FP 29 (no result: TPT1 inh)
CC(=O)OCCc1c2ccccc2c(CCCN(C)C)c2ccccc12	HNF4A DNA FP 132, CSN inh 71
CCCCCCC(C)n1cc(C(C)=O)c(=O)[nH]c1=O (centres undefined)	CSN inh 50
O=C(NCc1ccc(F)cc1)c1cccc2c1C(=O)c1ccc(N3CCC(N4CCCCC4)CC3)cc1S2(=O)=O	CSN inh 45 (no result: TPT1 inh)
N#Cc1c(N)n(CCOC(=O)c2cccc(Br)c2)c2nc3ccccc3nc12	none
C=CCN1C(=O)/C(=C/c2ccc(OC)cc2)S/C1=N/c1nccs1	none
CCCCCN1CC(=O)N2Cc3[nH]c4ccccc4c3C[C@H]2C1=O	none
COc1nnc(-c2ccc(N3CCCCC3)c(N)c2)c2ccccc12	CSN inh 110
COc1ccc(-c2nnc(SCc3csc(N)n3)n2C)cc1	HNF4A DNA FP 37
C[C@]12C=CC(=O)C=C1CCC1C2[C@@H](O)C[C@@]2(C)C1CC[C@]2(O)C(=O)COC(=O)CCC(=O)O (some centres undefined)	none (no result: HNF4A DNA FP, TPT1 inh, CSN inh)
COC(=O)C1=C(C)N(Cc2ccccc2C(F)(F)F)C(=NCc2ccccc2C(F)(F)F)NC1c1ccc(C(F)(F)F)cc1 (centres undefined)	none (no result: HNF4A DNA FP, TPT1 inh, CSN inh)
CC(=O)CC[C@H]1CC[C@]2(CCCN(C(=O)c3ccccc3)C2)O1	none (no result: HNF4A DNA FP, TPT1 inh, CSN inh)
CCc1ccc2c(c1)C1(SC(NC(C)=O)=NN1C(C)=O)C(=O)N2CC (centres undefined)	CSN inh 56
CCc1ccc(-n2c(O)c(C=NCCN(CC)CC)c(=O)[nH]c2=O)cc1	CSN inh 35 (no result: TPT1 inh)
CC(C)CN(CC(C)C)C1=N/C(=C\c2ccco2)C(=O)N1c1ccccc1	CSN inh 39
O=C(Cc1ccccc1)N1O[C@H]2C=C[C@@H]1C2	none (no result: HNF4A DNA FP, TPT1 inh, CSN inh)
CC(C)c1cccc(-c2ccc3c(c2)S(=O)(=O)c2cccc(C(=O)NCc4ccco4)c2C3=O)c1	CSN inh 49 (no result: TPT1 inh)
CCC(=O)Nc1nc(C)c(Oc2ccccc2)c(=O)[nH]1	CSN inh 105
COc1cc(/C=N/NC(=O)c2ccccc2O)ccc1OCC(=O)Nc1ccccc1	CSN inh 49
COc1cc(-c2onc3ccc(Br)cc23)cc(OC)c1OC	HNF4A DNA FP 43
CCc1cc(=O)oc2cc3occ(-c4ccc(OC)c(F)c4)c3cc12	CSN inh 37
C#CCOCCOCCOCCNc1nc(N2CCN(C(=O)CCCCCCCCCCNC(=O)Cn3cc(CCCCCN)nn3)CC2)nc(N2CCN(C(=O)CCCCCCCCCCNC(=O)[C@H](CO)n3cc(CCCCCN)nn3)CC2)n1	HNF4A DNA FP 38 (no result: Rev-erbA mod)
N#Cc1c(NC(=S)NC(=O)c2ccccc2)sc2c1CCN(CCc1ccccc1)C2	TPT1 inh 98 (no result: HNF4A DNA FP, Rev-erbA mod, CSN inh)
COc1ccc(-n2c(SCC(=O)Nc3nccs3)nc3sc4c(c3c2=O)CCN(C)C4)cc1	none
Cc1ccc(/C=C2\C(=N)N3N=C(CC(=O)N4CCOCC4)SC3=NC2=O)o1	none
O=C1/C(=C\c2cccc(O)c2O)SC(=S)N1Cc1ccccc1	none
Cc1ccccc1NC(=O)O[C@H]1CC[C@@]23CCCN2C(=O)CCC[C@H]3[C@H]1C	none (no result: HNF4A DNA FP, TPT1 inh, CSN inh)
COc1ccc2c(c1)CCc1c-2nc2ccccc2c1N1CCOCC1	none
COC(=O)c1ccc(OCC(=O)Nc2ccccc2C(=O)NC2CC2)cc1	none (no result: TPT1 inh)
COc1ccc(CCn2cnn3c(=O)c4ccccc4nc3c2=O)cc1OC	none (no result: HNF4A DNA FP, TPT1 inh, CSN inh)
O=C(C1CCC1)N1CCc2cc(S(=O)(=O)N3CCN(c4ccccc4F)CC3)ccc21	none (no result: HNF4A DNA FP, TPT1 inh, CSN inh)
COC(=O)c1sc(NC(=O)c2ccco2)c(C#N)c1C	none
O=C(O)C(=O)/C(=C\c1ccccc1)c1ccc2ccccc2n1	TPT1 inh 30
CC(=O)Oc1cc(C(=O)OCC(=O)NC23CC4CC(CC(C4)C2)C3)cc(OC(C)=O)c1OC(C)=O	CSN inh 41 (no result: TPT1 inh)
O=C1/C(=C/c2ccc(N3CCOCC3)o2)SC(=Nc2ccccc2)N1CCc1c[nH]c2ccccc12	TPT1 inh 148 (no result: Rev-erbA mod)
COc1ccc(-c2onc3ccc(Br)cc23)cc1	none

Source: PubChem BioAssay (several laboratories)
